STAT1 act: STAT1 signaling activators, primary screen, cell-based, HTS, luciferase reporter; activation (% of control), % at 5.5 µM; 200,000 tested, 2.6% active; NIH 3T3 STAT1-luciferase reporter, IFN-gamma, luminescence; 100% = IFN-gamma alone, no compound;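 active means activation above the screen-wide mean activation plus 3 SD, cut at about 130% in these data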
NF-kB neuron act: activators of NF-kB expression in neurons, primary screen, cell-based, HTS | human neuronal cells, NF-kB reporter expression; hits give high values | fold change at 12.5 µM | 190,000 tested, 1.6% active | AID 1239, 2008; in the data active means fold change above about 3.3
STAT3 activator: IL-6 driven STAT3 reporter potentiators, primary screen, U3A cells, luciferase, luminescence, MLSCN library; IL-6 STAT3-luciferase reporter; 100% = signal with IL-6 EC80 alone; activation (% of control), % at 5.6 µM; 190,000 tested, 0.91% active; AID 871, 2007;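 active means activation above the screen-wide mean of compound activation plus 3 SD, cut at about 130% in these data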
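Material: human STAT1-deficient U3A cells with stable STAT3-luciferase reporter / Probe or stimulus: IL-6 stimulus at 33 ng/mL final / Schedule: 1 h compound pre-exposure, 6 h IL-6 stimulation, 37 °C / Technique: luminescence / Read-out basis: percent of IL-6-only median luminescence / Control set: IL-6-only high control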
APP 5'UTR act: activators of APP 5'UTR luciferase reporter, primary screen, SH-SY5Y cells; 190,000 tested, 1% active; SH-SY5Y APP 5'UTR luciferase reporter, luminescence; zero percent = DMSO vehicle wells; activation, % at 2 µM; AID 1276, 2008;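 active means activation above a set limit, based on mean plus 3 SD of controls, cut at about 140% in these data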
STAT3 inh: IL-6 driven STAT3 reporter inhibitors, primary screen, U3A cells, luciferase, luminescence, MLSCN library; IL-6 STAT3-luciferase reporter; host cell line lacks STAT1; inhibition, % at 5.5 µM; 190,000 tested, 0.89% active; AID 862, 2007;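 active means inhibition above the mean inhibition across all screened compounds plus 3 SD, cut at about 44% in these data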
STAT1 inh: STAT1 signaling inhibitors, primary screen, cell-based, HTS, luciferase reporter. NIH 3T3 STAT1-luciferase reporter, IFN-gamma, luminescence. AID 920, 2007. 200,000 tested, 0.35% active. inhibition, % at 5.5 µM;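 active means inhibition above a set limit, the mean inhibition across all tested compounds plus 3 SD, cut at about 34% in these data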
Each line names hits and unclear results; the compound was inactive in the other large screens. The list is not random: actives were taken first. Their share in the collection is about 5.1%.

O=C(Cc1cccs1)N/N=C/C=C/c1ccccc1	none
CCOC(=O)C1C(c2cccc([N+](=O)[O-])c2)C2C(=O)NN=C2CC1(C)O (configuration not stated)	none
O=C(Nc1ccc2c(c1)OCCO2)c1c(F)cccc1F	NF-kB neuron act 4
CCOC(=O)Cn1cc(C#N)c2ccccc21	none
Nc1ccccc1N=Cc1ccc(-c2cccc(Cl)c2)o1	STAT1 act 139.5
Clc1ccc(-c2csc(N3CCC(c4ccccc4)C3)n2)cc1 (configuration not stated)	STAT1 act 132
CSc1nc2ccc3nc(NC(=O)c4cccs4)sc3c2s1	none
COc1cc(OC)cc(C(=O)/C=C2\Sc3ccccc3N2C)c1	STAT1 act 130.7
O=[N+]([O-])c1cccnc1NCCNc1ncc(C(F)(F)F)cc1Cl	STAT1 act 137.2
O=C(O)CNS(=O)(=O)c1ccc(Br)s1	none
O=C1Oc2ccccc2C(=O)/C1=C\N1CCN(c2ccccc2)CC1	none
O=C(Nc1ccc2c(c1)OCCO2)C1CCC1	none
O=C(NC(=S)Nc1ccc2c(c1)OCCO2)c1ccccc1	NF-kB neuron act 4.7, APP 5'UTR act 179
C/C(=N\NC(=O)c1ccccc1)c1ccc(NC(=O)c2cccs2)cc1	STAT1 act 135.9
O=C(Nc1ccc(NC(=O)c2ccco2)nc1)c1ccccn1	none
O=C(Nc1ccc2c(c1)OCCO2)c1ccc2ccccc2n1	STAT1 act 137, NF-kB neuron act 9.2, APP 5'UTR act 220
O=C(O)C1CCC(Cn2c(SCc3cc(=O)n4cc(Cl)ccc4n3)nc3ccsc3c2=O)CC1 (configuration not stated)	none
CC(C)(C)c1ccc(C(=O)Nc2cccc([N+](=O)[O-])c2)cc1	STAT1 act 135, NF-kB neuron act 7.6, APP 5'UTR act 137
CC(=O)Nc1nc(-c2cccs2)cs1	none
O=C(O)c1cccc(N/N=C/c2ccc(-c3ccccc3)cc2)c1	NF-kB neuron act 16, STAT3 inh 48, STAT1 inh 47
N#C/C(=C/c1ccccc1)C(=O)NCc1ccccc1	none
COc1ccc(C(=O)NCCSc2ccccc2)cc1OC	STAT1 act 134
Cc1ccc(C)c(-c2nc3cc(N)ccc3o2)c1	none
O=[N+]([O-])c1cccc(/C=N/Nc2nc(NCc3ccccc3)nc(N3CCOCC3)n2)c1O	none
CCN(CC)S(=O)(=O)c1ccc(C)c(C(=O)Oc2cccc(-c3cnc4ccccc4n3)c2)c1	none
CC(=O)c1cnc2cc(-c3ccc(Cl)cc3)nn2c1C	STAT1 act 138, NF-kB neuron act 3.6
Brc1ccc(-c2nc(-c3cccnc3)no2)o1	STAT1 act 132
Cc1cc(=O)n2cccc(O)c2n1	none
CC(=O)c1c(C)[nH]c(C(=O)OCCOc2ccccc2)c1C	APP 5'UTR act 212, STAT3 inh 84, STAT1 inh 50
Nc1cc(=O)[nH]c(SC/C=C/c2ccccc2)n1	none
Cc1cc(-c2ccc(Br)cc2)n[nH]1	STAT1 act 137.1
O=C(O)c1ccc(Oc2cccc([N+](=O)[O-])c2)cc1C(=O)O	NF-kB neuron act 4.28
CCOc1cc(NC(=S)NCC2CCCO2)c(OCC)cc1NC(=O)CC(C)C (configuration not stated)	none
Cc1ccccc1NC(=O)/C=C/c1ccc([N+](=O)[O-])s1	NF-kB neuron act 9.8
O=C(NCc1ccccc1)c1cccc(COc2cc(Cl)ccc2Cl)c1	STAT1 act 135
O=[N+]([O-])c1ccccc1NCCOc1ccccc1	STAT1 act 129
Cc1cc(C(=O)OCc2nc3ccccc3s2)c(C)o1	STAT1 act 132
CC(=O)Nc1ccc(C(=O)OCC(=O)N(Cc2ccccc2)C(C)(C)C)cc1	none
COc1ccccc1NS(=O)(=O)c1cc(NC(=O)CNC(=O)c2ccc(C)s2)ccc1Cl	none
CC(=O)NCc1ccc(C(=O)CCl)s1	NF-kB neuron act 4
CC1CCN(CC(=O)Nc2ccc(N3CCCCCC3)cc2)CC1	none
COCC(=O)n1nc(-c2ccccc2)nc1NCc1ccccc1	STAT1 act 137
Cc1ccc(CN2CCN(/N=C/c3ccc(Cl)c([N+](=O)[O-])c3)CC2)cc1	none
CCc1ccc(NC(=O)c2onc(C)c2Cl)cc1	STAT1 act 143.0, NF-kB neuron act 6, STAT3 activator 141.2, APP 5'UTR act 135.4
COc1ccc2c(c1)CCc1c(C(=O)NC3CCCCC3)noc1-2	STAT1 act 129, APP 5'UTR act 145
CN(C)c1ccc(C=Nc2ccccc2)cc1	none
COc1ccccc1/C=N\Nc1cn[nH]c(=O)c1Cl	NF-kB neuron act 9.09
NC(N)=Nc1nc2cc([N+](=O)[O-])ccc2o1	none
O=C(Nc1ccccc1)c1sccc1Oc1ccc([N+](=O)[O-])cc1F	none
O=C(CCNc1ccc(F)c(Cl)c1)c1ccco1	none
COc1ccc(NC(=O)C(c2ccccc2)N2CCN(c3ccccn3)CC2)cc1Cl (configuration not stated)	none
CC(C(=O)NCC1CCCCC1)N1CCN(S(=O)(=O)c2ccccc2F)CC1 (configuration not stated)	none
Cc1cnc(NC(=O)c2cc3ccccc3o2)s1	STAT3 inh 60, STAT1 inh 43
O=[N+]([O-])c1cccc(-c2nnc(-c3ccc4c(c3)OCO4)o2)c1	STAT1 act 141
CC(C)=CC(=O)OCC(=O)NC1CCCc2ccccc21 (configuration not stated)	none
COc1ccc2c(c1OC)C(=O)N(c1cccc(C)c1)C2=O	STAT1 act 136.2
O=C(Cn1cnc2ccccc2c1=O)c1ccc(Br)cc1	STAT1 act 143.8
C/C(=N\NC(=O)c1ccc(CN2CCOCC2)cc1)c1ccc(NC(=O)c2ccccc2)cc1	STAT1 act 130.9
O=C(CCNC(=O)Cn1ccc2ccccc2c1=O)NCCc1ccccc1Cl	none
CCOc1ccc2nc(NC(=O)CN3CCN(C)CC3)sc2c1	none
COCCOC(=O)c1cc(C(=O)c2cc(Cl)ccc2O)coc1=N	none
COC(=O)CCC(=O)c1oc2ccc(OC)cc2c1N	none
Nn1c(SCc2ccccc2)nnc1-c1ccccn1	STAT1 act 131
COCCNC(=O)COc1cccc2c1OC(C)(C)C2	none
